# Assay outcomes (PubChem)
# Rev-erbA mod = modulators of Rev-erb alpha DNA binding, primary screen, biochemical, FITC-DNA, fluorescence polarization, uHTS | activity, % at 10 µM | AID 1259318, 2017 | actives 0.79% (n = 370,000) | Rev-erbα–FITC-DNA binding, 90 min;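 active = activity above about 14%, limit read from the data; passing the limit was not always enough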;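 also: 0% = DMSO wells with 35 nM protein and 100% = DMSO wells with 750 nM protein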
# beta cell repl = inducers of MIN6 beta-cell proliferation, primary screen, ATP luminescence, uHTS; AID 2380, 2010; proliferation, % at 10 µM; actives 0.29% (n = 330,000); MIN6 cells proliferation, ATPlite luminescence, 48 h; cells starved in 0.2% serum; 100% = growth in 10% serum;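 active = compounds whose signal lies at least 3.5 SD above the mean of all wells on their plate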;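 also: 0% = DMSO-treated cells in low-serum medium and 100% = 10% serum control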
# PG9 Ab binder = binders of HIV-1 gp120 antibody PG9, primary screen, biochemical, TR-FRET | TR-FRET gp120-PG9 antibody binding | inhibition, % at 6.7 µM | actives 0.43% (n = 360,000) | AID 624416, 2012; in the data active = inhibition above about 8.5%
# Rce1 inh = yeast Rce1p protease inhibitors, primary screen, biochemical, fluorescence, cell-free homogeneous; CAAX prenyl protease 2 (Saccharomyces cerevisiae (strain ATCC 204508 / S288c)), Q03530; yeast membranes, quenched prenylated peptide cleavage fluorescence; calls only; actives 0.27% (n = 290,000);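 active = fall in fluorescence gain of 50% or more versus controls, with final raw signal at or below 3038400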;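 also: plate controls were neutral control wells for no effect and wells lacking membranes for full effect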
# CR mimetic SO = reduction of superoxide in aged yeast, primary screen, HTS | actives 0.18% (n = 330,000) | superoxide response (% of plate mean), % at 10 µM | S. cerevisiae aged cells, superoxide DHE fluorescence; active compounds read low;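 active = superoxide response under a set limit, about three screen SD below normal, cut at about 65% in these data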;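 also: yeast aged for seven days with compound at 30 °C before DHE staining; 100% = average MFI of all compound-treated wells on the plate with controls excluded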
# UCH37 DUB inh = inhibitors of human UCH37 deubiquitinase, primary screen, biochemical, Ub-AMC cleavage, fluorescence; purified proteasome/UCH37; Ubiquitin carboxyl-terminal hydrolase isozyme L5 (Homo sapiens), Q9Y5K5; inhibition, % (concentration not given with the values); actives 0.33% (n = 330,000);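 active = mean inhibition over replicate wells above about 20%, limit read from the data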;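 also: 0% = compound-free wells with enzyme and 100% = wells lacking proteasome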
# Target sequence (Q9Y5K5 whole entry, looked up): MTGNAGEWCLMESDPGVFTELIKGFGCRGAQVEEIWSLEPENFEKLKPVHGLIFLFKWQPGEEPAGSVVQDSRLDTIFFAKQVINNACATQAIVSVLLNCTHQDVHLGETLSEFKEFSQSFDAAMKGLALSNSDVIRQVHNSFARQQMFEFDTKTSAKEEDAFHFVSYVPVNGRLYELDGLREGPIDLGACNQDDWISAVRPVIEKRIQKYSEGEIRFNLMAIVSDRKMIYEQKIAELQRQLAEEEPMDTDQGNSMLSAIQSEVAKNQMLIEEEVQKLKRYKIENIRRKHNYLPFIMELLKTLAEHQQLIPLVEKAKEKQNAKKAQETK
#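 Material: human UCH37 enzyme supplied as purified proteasome complex. Measure: % inhibition of Ub-AMC cleavage fluorescence. Medium: pH 7.4 Tris-HCl (50 mM) with ovalbumin, ATP-MgCl2, DTT. Times: 30 min preincubation with enzyme, 25 min cleavage at room temperature. Detection: AMC fluorescence intensity at 355/460 nm.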
# NR1D1 mod conf = modulators of Rev-erb alpha DNA binding, confirmation, biochemical, FITC-DNA, fluorescence polarization, single point; shares compounds with Rev-erbA mod; 90 min; activation, % at 25 µM; actives 61% (n = 3,000); AID 1259319, 2017;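 active = activation at or above a set limit, or at least 3 SD above the negative control mean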;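 also: 0% = 35 nM protein with DMSO and 100% = 750 nM protein high control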
# RORg counter = modulation of RORgamma DNA binding, dose response, counter-screen for Rev-erb alpha modulator project, biochemical, fluorescence polarization, FITC-DNA. shares compounds with Rev-erbA mod. purified RORgamma protein-FITC-DNA binding. IC50, µM. actives 8% (n = 910);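 active = Compounds whose fitted half-maximal concentration for disrupting protein-DNA binding is below 10 micromolar; the record names Rev-erb in its text, so the target is in doubt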
# An asterisk follows results filed as active; i = inactive; · = no result given. Compounds with a hit are over-represented: about 1.9% of the library has one in this group of screens.
SMILES,Rev-erbA mod,beta cell repl,PG9 Ab binder,Rce1 inh,CR mimetic SO,UCH37 DUB inh,NR1D1 mod conf,others
COCCN1C(=O)/C(=C/c2ccc(N3CCCC3)cc2C)SC1=S,25.4*,-1.7,1.1,i,113.9,7.1,39.1*,RORg counter=>40
Cc1nn(C)c(C)c1N1C(=O)c2cccc3c(N)ccc(c23)C1=O,174.7*,·,-8.9,·,80.7,10.8,156.7*,RORg counter=1.83*
COc1ccc(C)c2sc(=NC(=O)c3cccc(N4C(=O)CCC4=O)c3)n(C)c12,42.5*,-3.2,-2.0,i,116.8,-176.5,23.5*,
CC(=O)Nc1cccc(NC(=O)CSc2ccc(-c3ccccn3)nn2)c1,-2.8,-0.4,-1.0,i,115.1,1.7,·,
O=C(CSc1nnc(-c2ccc3c(c2)OCO3)n1-c1ccccc1)c1ccccc1,24.7*,0.0,-0.6,i,86.5,2.8,18.5*,
CSc1nnc2c3cc(F)ccc3n(Cc3ccccc3)c2n1,59.3*,-1.8,0.5,i,103.9,-6.3,47.3*,RORg counter=>40
CCOC(=O)C1=C(C)N=c2sc(=C3C(=O)Nc4ccccc43)c(=O)n2C1c1ccc2c(c1)OCO2 (stereo not given),·,·,·,·,·,9.0,·,
Cc1c(Cc2ccccc2)sc(/N=C/c2ccc3ccccc3c2)c1C(N)=O,·,·,·,·,108.7,·,·,
Cc1cc(NC(=O)CSc2nc3c(C)ccc(C)c3cc2C#N)no1,74.5*,0.7,-13.8,·,104.1,-13.2,36.2*,RORg counter=>40
CN(C)c1ccc(/C=C/c2nc3ccccc3c(=O)n2-c2ccc(C(=O)O)cc2)cc1,22.8*,-4.1,-0.2,i,99.8,11.5,23.5*,
COc1ccc2c(c1)-c1c(ssc1=S)C(C)(C)N2C(=O)CSC1=NCCS1,21.2*,-5.1,-0.5,·,102.1,3.3,30.4*,
CCN(CC)S(=O)(=O)c1cccc(-c2n[nH]c(=S)n2CC(C)C)c1,-1.6,4.0,3.3,i,116.2,-0.8,·,
Cc1ccc2nc(N3CCN(c4ccccc4)CC3)c(C=O)c(=O)n2c1,4.2,-3.8,-1.9,i,122.5,5.2,·,
CC1(CC(=O)NN=Cc2cc3c(cc2Br)OCO3)OCCO1,·,·,·,·,·,3.8,·,
OC(CNCC1CCCO1)Cn1c2ccc(Cl)cc2c2cc(Cl)ccc21 (stereo not given),-4.2,-5.9,2.4,i,100.2,5.8,·,
Cc1ccc(-c2nnn3c2nc(NC(C)C)c2ccccc23)cc1,48.0*,-4.0,0.8,i,97.8,-180.7,23.9*,
O=C(Nc1ccc(Cl)cn1)c1cc2c(s1)-c1ccccc1OC2,29.8*,-2.1,0.4,i,106.5,i,6.7,
COc1ccccc1NC(=O)c1sc2ncn(Cc3cccc(C)c3)c(=O)c2c1C,54.6*,-3.4,5.7,i,104.1,-211.8,54.3*,RORg counter=1.05*
C/C(C=NNC(=O)c1ccncc1)=C/c1ccc(C(C)C)cc1,·,·,·,·,·,3.1,·,
COc1cc(NC(=O)CSc2nc3ccccc3cc2C)c(C(=O)O)cc1OC,-3.5,0.0,-2.3,i,106.8,6.5,·,
CSc1nc(N)c(C#N)c(-c2ccc(Cl)cc2)c1C#N,60.2*,-2.3,1.7,i,118.9,-6.2,44.7*,RORg counter=>40
CCCCNC(=O)C(=O)NN=Cc1ccc(OCC(=O)Nc2cccc(OC)c2)c(OC)c1,·,·,·,·,·,-161.4,·,
COc1ccc(-n2c(=C(C#N)C(=O)NCCN3CCOCC3)sc(=Cc3cccs3)c2=O)cc1,·,·,·,·,·,-7.2,·,
O=C(CSc1nnc(SCc2ccc(Cl)cc2)s1)NN=Cc1ccc(C(=O)O)cc1,·,·,·,·,·,2.9,·,
